Assay outcomes deposited in PubChem by several laboratories.
Only some compounds are listed: those with a hit (about 2.1% of all), similar ones and a draw of the others.
RTF Ca sens inh – cardiac RTF calcium desensitization. 340,000 compounds, 0.12% hits. IANBD-labeled cardiac RTF, Ca2+ fluorescence. inhibition, % at 7.15 µM. P19429+P45379. AID 493244;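 active = inhibition above the mean inhibition of all tested compounds plus 3 SD, cut at about 17% in these data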;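 note: assay run at fixed EC70 calcium of 1.6 mM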
UCH37 inh – blocks the human deubiquitinase UCH37 | AID 588478 | 330,000 compounds, 0.33% hits | Q9Y5K5 | inhibition, % (concentration not given with the values) | purified proteasome/UCH37, Ub-AMC cleavage fluorescence;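 active = mean inhibition over replicate wells above about 20%, limit read from the data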;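 note: 0% = compound-free wells with enzyme and 100% = wells lacking proteasome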
Target sequence (Q9Y5K5 whole entry, looked up): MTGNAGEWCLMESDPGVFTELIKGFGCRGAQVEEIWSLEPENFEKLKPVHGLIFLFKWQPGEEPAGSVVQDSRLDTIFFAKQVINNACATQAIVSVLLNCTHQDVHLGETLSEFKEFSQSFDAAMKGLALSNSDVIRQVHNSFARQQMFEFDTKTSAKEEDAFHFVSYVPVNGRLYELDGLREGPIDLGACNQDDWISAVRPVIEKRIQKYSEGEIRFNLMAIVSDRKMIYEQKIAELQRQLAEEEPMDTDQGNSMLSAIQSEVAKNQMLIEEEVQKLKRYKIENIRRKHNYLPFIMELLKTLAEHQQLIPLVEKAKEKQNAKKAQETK
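Reagent: Ub-AMC substrate; assay system: Proteasome-associated human UCH37 deubiquitinase; controls: no-proteasome and no-compound wells; read-out: % inhibition of Ub-AMC cleavage fluorescence; timing: 30 min preincubation with enzyme, 25 min cleavage at room temperature; signal: AMC fluorescence from Ub-AMC cleavage, excitation 355 nm, emission 460 nm; buffer or medium: Tris-HCl pH 7.4 plus ovalbumin, ATP-MgCl2, DTT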
Efflux pump mplx – inhibitors of Candida antifungal efflux pumps expressed in yeast | AID 485275 | inhibition, % at 10 µM | S. cerevisiae Candida pump triplex, Nile Red efflux | 330,000 compounds, 0.44% hits;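 active = plate passing quality check with inhibition over a set limit, or well fluorescence over plate mean plus 4 SD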;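 note: Nile Red retained in pooled yeast measured as flow cytometry median fluorescence; 0% = buffer negative control and 100% = Enniatin B positive control; higher means more Nile Red kept so more efflux inhibition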
ARNT TACC3 PPI – disrupts binding between human ARNT and TACC3; AlphaScreen His-ARNT PAS-B/GST-TACC3 binding, luminescence; TACC3 fragment carries E629A point mutation; inhibition, % at 9.99 µM; 390,000 compounds, 0.66% hits; AID 623870;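 active = mean inhibition of replicates at least 50% and at least half of replicates each reaching 50%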;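 note: 0% = complete ARNT plus TACC3 wells and 100% = ARNT alone without TACC3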
RTF Ca sens act – cardiac RTF calcium sensitization; activation, % at 7.2 µM; IANBD-labeled TnC RTF fluorescence at EC20 calcium; 0% EC20 calcium, 100% full calcium; P19429+P45379; AID 493008; 340,000 compounds, 0.24% hits;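 active = activation above the mean over all tested compounds plus 3 SD, cut at about 30% in these data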;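 note: rise in fluorescence read as greater calcium sensitivity of cardiac thin filaments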
SUMO Mot1 rescue – SUMOylation pathway inhibition by Mot1-301 growth rescue. AID 2716. 320,000 compounds, 1% hits. S. cerevisiae Mot1-301 growth rescue, ATP luminescence, 38.5C; percent above DMSO median, 100 means doubled. growth rescue, % at 18.8 µM;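 active = every valid replicate shows activation above 250% relative to neutral control wells; inactive = the rest, any valid replicate at or below 250%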;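 note: OY570 slx delta 5 strain wells were the positive control but not used for scaling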
UCH37 confirm – UCH37 Ub-AMC cleavage inhibition, confirmed. shares compounds with UCH37 inh. Proteasome-bound UCH37, Ub-AMC cleavage fluorescence. inhibition, % at 20 µM. 480 compounds, 27% hits;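 active = average inhibition over replicates above about 50%, so the earlier screening hit is confirmed, limit read from the data; inactive = the rest, counted as false positives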;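 note: based on cleavage rate fitted by regression over a 30 min kinetic read; 0% = proteasome plus Ub-AMC and 100% = Ub-AMC without proteasome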
An asterisk follows results filed as active; i = inactive; . = no result given; + = active, no number.

SMILES	RTF Ca sens inh	UCH37 inh	Efflux pump mplx	ARNT TACC3 PPI	RTF Ca sens act	SUMO Mot1 rescue	UCH37 confirm
CCC(=O)N(CC)C1=C(O)c2ccccc2C(=O)C1=O	0.5	37.0*	0.1	23.5	2.4	-3.6	9.0
CN1CCN(C=Nc2c(C#N)cnn2Cc2ccccc2)CC1	.	4.4	.	.	.	.	.
COc1cc([N+](=O)[O-])ccc1-c1ccc(/C=C2\C(=O)ON=C2c2ccccc2)o1	6.5	34.0*	.	24.8	-2.5	.	17.5
CC(/C=C/c1ccc2c(c1)OCO2)=NNC(=O)c1cccc([N+](=O)[O-])c1	.	3.4	.	.	.	.	.
O=C1C(C2=C(O)c3ccccc3C2=O)=Nc2ccccc21	0.7	84.9*	0.1	14.8	3.1	-29.1	102.7*
CC(=NNC(=O)CNC(=O)c1cccnc1)c1ccc([N+](=O)[O-])cc1	.	6.5	.	.	.	.	.
Cc1[nH][nH]c(=O)c1C(c1ccc(-c2ccc(Cl)c(C(=O)O)c2)o1)c1c(C)[nH][nH]c1=O	1.6	30.1*	.	13.0	0.3	.	44.3
NC(=NOC(=O)Cc1cccs1)c1ccc([N+](=O)[O-])cc1	.	-3.0	.	.	.	.	.
O=C1OC(c2ccc3ccccc3c2O)(c2ccc3ccccc3c2O)c2ccccc21	-1.4	25.7*	.	.	9.1	.	-35.9
O=C1NC(=O)C(=Cc2ccccc2[N+](=O)[O-])S1	-1.9	86.0*	.	-20.8	0.7	.	98.9*
Oc1c(Br)cc(Br)cc1C=Nc1nccs1	.	4.3	.	.	.	.	.
CCn1nc(C)c(C=NNC(=O)Cn2nnc(N)n2)c1C	.	0.7	.	.	.	.	.
COc1cccc(CCNC(=O)CC2C(=O)NCCN2Cc2ccc(C)o2)c1 (centres undefined)	-1.9	-2.8	-0.2	-21.4	6.8	15.0	.
O=c1[nH]c2ccc(Cl)cc2c(=O)n1Cc1ccco1	1.3	0.3	-0.1	-9.4	-4.8	-10.8	.
CC(C)[n+]1ccn(C2=C([O-])c3ccccc3C(=O)/C2=N\S(=O)(=O)c2ccccc2)c1	3.2	39.5*	-0.1	16.7	-8.8	14.2	22.8
CC1(c2ccccc2Cl)NC(=O)N(CC(=O)NCCC2=CCCCC2)C1=O (centres undefined)	0.2	34.2*	0.2	-1.4	-1.0	-7.9	55.8*
CCCN(CCC)c1ccc(C=NNC(=O)CN2CCOCC2)cc1	.	-236.5	.	.	.	.	.
COC(=O)c1cccc(-c2ccc(C(c3c(C)[nH][nH]c3=O)c3c(C)[nH][nH]c3=O)o2)c1	2.2	39.9*	0.0	63.7*	-1.7	-22.4	57.4*
CCOC(=O)C(C#N)=NNc1ccccc1C(=O)O	.	15.2	.	.	.	.	.
CC(=O)Oc1c(Br)cc(N(C(C)=O)S(=O)(=O)c2ccccc2)c2ccccc12	-9.6	35.8*	0.1	23.3	0.2	323.8	9.1
CCOc1ccc(/C=C2/SC(=S)N(C(C(=O)O)c3ccccc3)C2=O)cc1OCC (centres undefined)	0.6	51.1*	.	0.1	-0.3	.	12.1
Cc1[nH][nH]c(=O)c1C(c1ccc(F)cc1)c1c(C)[nH][nH]c1=O	-0.4	1.7	0.0	2.2	4.2	24.9	.
Cc1cc2ccccc2c(=O)n1CC(=O)NCCC1=CCCCC1	-9.9	55.2*	-0.1	2.2	2.6	-4.7	66.5*
Cc1ccc(N(CC(=O)NN=Cc2cc(C)n(-c3ccccc3C)c2C)S(C)(=O)=O)cc1	.	-0.6	.	.	.	.	.
COc1ccc(C=c2sc3nc(-c4ccccc4OC)nn3c2=O)c(OC)c1	.	4.4	.	.	.	.	.
SMILES	RTF Ca sens inh	UCH37 inh	Efflux pump mplx	ARNT TACC3 PPI	RTF Ca sens act	SUMO Mot1 rescue	UCH37 confirm
COc1ccc(C=NNC(=S)Nc2cccc(C(=O)O)c2)cc1OC	.	14.7	.	.	.	.	.
O=C(Oc1ccc(Cl)c2cccnc12)N1CCOCC1	2.4	-5.7	0.0	3.7	10.6	20.4	.
CC1=C(C(=O)Nc2ccccc2)C(c2ccc(C)o2)n2c(sc(=Cc3ccco3)c2=O)=N1 (centres undefined)	.	-0.9	.	.	.	.	.
COc1ccc(NC(=O)N[C@H]2CC[C@H](CCn3cc(-c4ccccn4)nn3)O[C@H]2CO)cc1	.	.	.	40.7	.	.	.
Cc1ccc(NC2=CC(=O)C(=O)c3ccccc32)c(C)c1	-4.2	35.8*	0.3	16.1	0.1	-14.7	5.2
CC(C)=CCCC(C)NC(=O)NC1CCCCC1 (centres undefined)	-0.7	20.6*	-0.2	-5.2	2.3	.	67.4*
O=C1NN(c2cccc(Br)c2)C(=O)/C1=C/c1ccc(-c2cc([N+](=O)[O-])ccc2O)o1	-5.5	30.6*	0.0	-2.6	-4.7	10.6	66.5*
O=C1C(Nc2cccc(O)c2)=C(N2CCCCC2)C(=O)c2ccccc21	-12.9	30.5*	-0.1	38.9	-4.7	22.5	35.2
Cc1ccccc1OCC(=O)ON=C(N)Cc1ccc(Cl)cc1	.	44.1*	.	.	.	.	14.7
CC(/C=C/c1ccccc1)=NNC(=O)c1cc(C)nc2ccccc12	.	3.8	.	.	.	.	.
CCN1/C(=C/C=C/c2oc3ccc(-c4ccccc4)cc3[n+]2CC)Oc2ccc(-c3ccccc3)cc21	i	35.0*	+	-25.6	997.6*	339.5*	76.4*
O=C(NC(=S)Nc1ccc(Oc2ccc(Cl)cc2)cc1)c1ccccc1	7.2	46.9*	0.3	-6.5	1.4	-10.0	6.3
COc1ccccc1C1/C(=C(\O)c2ccc3c(c2)OCCO3)C(=O)C(=O)N1CCCn1ccnc1 (centres undefined)	-7.1	42.4*	0.0	11.3	5.0	-1.2	32.8
CCOc1ccc(C(Nc2ccc(C)cc2)P2(=O)OCCCO2)cc1 (centres undefined)	-2.9	5.8	-0.1	-8.0	-2.7	-1.4	.
Cc1cc(-c2ccc(C=Nn3cnnc3)o2)ccc1Cl	.	3.9	.	.	.	.	.
O=S(=O)(NCCC1=CCCCC1)c1cccc(S(=O)(=O)N2CCOCC2)c1	-7.7	58.0*	0.0	14.0	-3.7	841.5	59.5*
COc1cc(CNCCN2CCOCC2)ccc1OCc1c(Cl)cccc1Cl	.	0.7	0.1	.	.	-14.0	.
CC1=NNC(=O)C1CC(=O)NN=Cc1sccc1C (centres undefined)	.	2.9	.	.	.	.	.
CCCC[n+]1ccn(C2=C([O-])c3ccccc3C(=O)/C2=N\S(=O)(=O)c2ccccc2)c1	-9.6	41.0*	0.0	.	2.5	-4.0	31.8
CC(=NNC(=O)c1ccc(NS(=O)(=O)c2cccs2)cc1)c1ccc(C(C)(C)C)cc1	.	-0.2	.	.	.	.	.
C[C@H]1COC2=C1C(=O)C(=O)c1c2ccc2c1CCCC2(C)C	-0.7	41.2*	-0.1	17.0	6.4	-3.8	74.5*
CC(C)c1ccc(S(=O)(=O)N=C2C=C(Sc3ncn[nH]3)C(=O)c3ccccc32)cc1	.	67.2*	.	.	.	.	61.6*
